{
  "source": "ChEMBL document CHEMBL3085707",
  "about": "“Solution-phase microwave assisted parallel synthesis of N,N'-disubstituted thioureas derived from benzoic acid: biological evaluation and molecular docking studies” (Eur J Med Chem, 2013)",
  "key": {"[1]": {"test_system": "Radical scavenging activity", "assay": "Antioxidant activity assessed as DPPH free radical scavenging activity at 1 mM after 30 mins", "type": "functional"}, "Candida tropicalis": {"test_system": "Candida tropicalis", "assay": "Antifungal activity against Candida tropicalis after 24 to 48 hrs by agar well diffusion method", "type": "functional", "method_in_brief": "(§1)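 Agar well diffusion: 20 mL inoculum added to molten potato dextrose agar and pour-plated, with 6 mm wells cut by cork borer after setting. Inhibition zone measured in mm and scored from + (<1 mm) to ++++ (>6 mm). 2% DMSO in screen medium was the negative control; fluconazole and terbinafine were separate positive controls.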"}, "Urease": {"molecular_target": "Urease (Canavalia ensiformis, UniProt P07374)", "sequence (P07374 whole entry)": "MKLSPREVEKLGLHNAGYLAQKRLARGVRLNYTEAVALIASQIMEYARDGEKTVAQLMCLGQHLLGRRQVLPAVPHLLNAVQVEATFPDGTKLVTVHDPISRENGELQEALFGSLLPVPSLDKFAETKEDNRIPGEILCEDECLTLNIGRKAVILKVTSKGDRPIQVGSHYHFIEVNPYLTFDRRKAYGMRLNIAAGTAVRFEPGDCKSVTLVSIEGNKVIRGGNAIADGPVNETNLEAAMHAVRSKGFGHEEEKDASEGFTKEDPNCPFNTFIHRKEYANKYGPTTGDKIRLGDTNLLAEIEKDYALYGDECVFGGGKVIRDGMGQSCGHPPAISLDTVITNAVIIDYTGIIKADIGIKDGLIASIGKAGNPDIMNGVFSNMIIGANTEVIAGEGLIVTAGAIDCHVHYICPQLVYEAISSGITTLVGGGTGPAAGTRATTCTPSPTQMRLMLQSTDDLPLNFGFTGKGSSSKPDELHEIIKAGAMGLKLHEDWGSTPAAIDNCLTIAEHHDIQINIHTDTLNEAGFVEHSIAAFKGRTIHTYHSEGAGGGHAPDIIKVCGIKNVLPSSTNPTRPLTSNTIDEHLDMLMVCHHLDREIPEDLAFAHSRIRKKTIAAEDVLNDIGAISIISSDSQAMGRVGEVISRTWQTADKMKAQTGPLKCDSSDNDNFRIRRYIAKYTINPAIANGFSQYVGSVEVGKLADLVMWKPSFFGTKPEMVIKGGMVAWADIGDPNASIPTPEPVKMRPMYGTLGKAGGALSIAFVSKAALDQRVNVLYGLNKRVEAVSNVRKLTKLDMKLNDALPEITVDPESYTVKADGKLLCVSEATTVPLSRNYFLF", "assay": "Inhibition of jack bean urease assessed as ammonia production after 30 mins by indophenol method", "method_in_brief": "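Indophenol (Weatherburn) ammonia read-out. Enzyme (5 U/mL) and test compound in buffer of 100 mM urea, 1 mM EDTA, 10 mM K2HPO4 and 10 mM […] at pH 8.2, incubated 30 min at 37 °C. Phenol and alkali reagents (NaOH, 0.1% active chloride NaOCl) then added; absorbance read by microplate reader. Run in triplicate; thiourea and acetohydroxamic acid as reference inhibitors.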"}, "Aspergillus niger": {"test_system": "Aspergillus niger", "assay": "Antifungal activity against Aspergillus niger after 24 to 48 hrs by agar well diffusion method", "type": "functional", "method_in_brief": "as §1"}, "Aspergillus flavus": {"test_system": "Aspergillus flavus", "assay": "Antifungal activity against Aspergillus flavus after 24 to 48 hrs by agar well diffusion method", "type": "functional", "method_in_brief": "as §1"}, "[2]": {"molecular_target": "Urease (Canavalia ensiformis) (UniProt P07374)", "sequence (P07374 whole entry, looked up)": "as the sequence (P07374 whole entry) above", "assay": "Competitive inhibition of jack bean urease by Lineweaver-Burk plot analysis", "method_in_brief": "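Urease kinetics by the Weatherburn method: buffer of 100 mM urea, 1 mM EDTA, 10 mM K2HPO4 and 10 mM […] at pH 8.2, with enzyme at 5 U/mL and inhibitor, incubated 30 min at 37 °C. Inhibitor was used at 0, 0.05 and 0.5 mM. Vmax and Km were taken from Lineweaver-Burk plots.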"}, "Saccharomyces cerevisiae": {"test_system": "Saccharomyces cerevisiae", "assay": "Antifungal activity against Saccharomyces cerevisiae after 24 to 48 hrs by agar well diffusion method", "type": "functional", "method_in_brief": "as §1"}},
  "note": "Activity calls are given as the source filed them. The rule behind the calls is not given here.",
  "data": [
    {"smiles": "O=C(NC(=S)Nc1c(Cl)cc(Cl)cc1Cl)c1ccccc1", "values": [
      {"measurement": "inhibition", "setting": "[1]", "value": 19, "unit": "%"},
      {"measurement": "inhibition zone (IZ)", "setting": "Candida tropicalis", "value": 3, "unit": "mm"},
      {"measurement": "IC50", "setting": "Urease", "value": 1.67, "unit": "µM"},
      {"measurement": "inhibition zone (IZ)", "setting": "Aspergillus niger", "value": 3, "unit": "mm"},
      {"measurement": "inhibition zone (IZ)", "setting": "Aspergillus flavus", "value": 3, "unit": "mm"},
      {"measurement": "inhibition", "setting": "[2]", "value": "Active"},
      {"measurement": "inhibition zone (IZ)", "setting": "Saccharomyces cerevisiae", "value": 3, "unit": "mm"}
    ]}
  ]
}
